Laboratory results as given in ChEMBL document CHEMBL3813598, “Development of hydroxy-based sphingosine kinase inhibitors and anti-inflammation in dextran sodium sulfate induced colitis in mice” (Bioorg Med Chem, 2016).
The source made the active and inactive calls. The calls are words filed in the database; no cut-off is given here.

What was measured:
[1] = system: Mus musculus; assay: Antiinflammatory activity in DSS- induced C57BL/6 mouse colitis model assessed as body weight at 5 mg/kg, ip after 10 days (reference value: 15.69 +/- 0.65 g); format: functional
Procedure, shortened: (§1)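 Female C57BL/6 mice, 6–8 weeks, randomized into five groups. Colitis induced by 2.5% w/v DSS in drinking water for 5 days, then 5 days of normal water. Test agent given ip at 5 or 10 mg/kg, or 5-ASA ig at 50 mg/kg, until study end. Controls were water plus vehicle and DSS plus vehicle. Body weight recorded daily; colon length taken at sacrifice on day 10. Mean ± SD, n = 10.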

[2] = system: Mus musculus; assay: Antiinflammatory activity in DSS- induced C57BL/6 mouse colitis model assessed as body weight at 10 mg/kg, ip after 10 days (reference value: 15.69 +/- 0.65 g); format: functional; procedure, shortened: as §1
[3] = system: Mus musculus; assay: Antiinflammatory activity in DSS- induced C57BL/6 mouse colitis model assessed as colon length at 5 mg/kg, ip after 10 days (reference value: 45.68 +/- 1.34 mm); format: functional; procedure, shortened: as §1
[4] = system: Mus musculus; assay: Antiinflammatory activity in DSS- induced C57BL/6 mouse colitis model assessed as colon length at 10 mg/kg, ip after 10 days (reference value: 45.68 +/- 1.34 mm); format: functional; procedure, shortened: as §1
[5] = system: Mus musculus; assay: Antiinflammatory activity in DSS- induced C57BL/6 mouse colon colitis model assessed as cellular infiltration of mononuclear macrophages/neutrophils at 10 mg/kg, ip after 24 hrs by hematoxylin/eosin staining based assay; format: functional, organism-based
Procedure, shortened: (§2)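 Colitis induced in female C57BL/6 mice as 2.5% DSS in drinking water for 5 days, then 5 days of water. Dosing ip or 5-ASA ig until sacrifice at day 10. Colons fixed in 10% buffered formalin (pH 7.4) for at least 24 h. Sections scored for cellular infiltration, mucosal lesion and crypt damage to give a histologic score.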

[6] = system: Mus musculus; assay: Antiinflammatory activity in DSS- induced C57BL/6 mouse colon colitis model assessed as mucosal/submucosal lesion at 10 mg/kg, ip after 24 hrs by hematoxylin/eosin staining based assay; format: functional, organism-based; procedure, shortened: as §2
[7] = system: Mus musculus; assay: Antiinflammatory activity in DSS- induced C57BL/6 mouse colon colitis model assessed as degeneration/necrosis of crypt cells at 10 mg/kg, ip after 24 hrs by hematoxylin/eosin staining based assay; format: functional, organism-based; procedure, shortened: as §2
[8] = system: Mus musculus; assay: Antiinflammatory activity in DSS- induced C57BL/6 mouse colon colitis model assessed as inhibition of IL6 expression at 5 to 10 mg/kg, ip after 24 hrs by hematoxylin staining based assay; format: functional, organism-based
Procedure, shortened: (§3)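 Colons come from the same DSS model, fixed in 10% buffered formalin for at least 24 h. Paraffin sections were deparaffinized. Antigen was retrieved in 10 mM sodium citrate with 0.1% Tween 20 at 100 °C for 20 min. Primary antibody was applied in PBS with 5% BSA and 10% goat serum, then HRP polymer at room temperature for 30 min. Detection was DAB with hematoxylin counterstain. IL-6 and COX-2 positive labeling was counted automatically. Mean ± SD.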

[9] = system: Mus musculus; assay: Antiinflammatory activity in DSS- induced C57BL/6 mouse colon colitis model assessed as inhibition of COX2 expression at 5 to 10 mg/kg, ip after 24 hrs by hematoxylin staining based assay; format: functional, organism-based; procedure, shortened: as §3
[10] = target: Sphingosine kinase 1 (Homo sapiens, UniProt Q9NYA1); assay: Inhibition of GST-tagged full length human recombinant SPHK1 expressed in baculovirus using sphingosine as substrate preincubated for 10 mins measured after 1 hr by ADP-quest assay
[11] = target: T1, Sphingosine kinase 2 (Homo sapiens, UniProt Q9NRA0); assay: Inhibition of GST-tagged full length human recombinant SPHK2 expressed in baculovirus using sphingosine as substrate preincubated for 10 mins measured after 1 hr by ADP-quest assay
T1 sequence (Q9NRA0 whole entry): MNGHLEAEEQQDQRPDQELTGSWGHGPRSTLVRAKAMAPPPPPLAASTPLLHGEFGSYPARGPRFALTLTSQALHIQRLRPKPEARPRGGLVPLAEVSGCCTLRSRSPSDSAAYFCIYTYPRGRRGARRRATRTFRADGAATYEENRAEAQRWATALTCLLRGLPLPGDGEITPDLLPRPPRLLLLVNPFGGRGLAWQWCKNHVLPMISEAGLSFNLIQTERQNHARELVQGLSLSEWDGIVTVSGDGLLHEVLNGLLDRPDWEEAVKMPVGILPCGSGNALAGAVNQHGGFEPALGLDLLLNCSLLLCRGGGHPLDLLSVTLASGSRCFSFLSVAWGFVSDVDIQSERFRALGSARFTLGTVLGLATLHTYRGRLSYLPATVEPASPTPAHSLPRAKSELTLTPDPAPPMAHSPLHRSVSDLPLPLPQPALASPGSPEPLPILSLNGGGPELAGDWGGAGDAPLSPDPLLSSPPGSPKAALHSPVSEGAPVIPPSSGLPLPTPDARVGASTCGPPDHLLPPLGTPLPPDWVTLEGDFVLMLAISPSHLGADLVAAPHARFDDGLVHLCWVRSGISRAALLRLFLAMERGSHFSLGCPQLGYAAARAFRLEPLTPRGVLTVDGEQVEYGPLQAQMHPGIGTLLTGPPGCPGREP
Procedure, shortened: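 Human recombinant SphK1 or SphK2 with sphingosine substrate and ATP, tested in 384-well format. Enzyme was preincubated with compound for 10 min, then the reaction ran at 28 °C for 1 h. ADP Quest reagents A and B were added for 30 min at room temperature. Fluorescence was read at Ex 530/Em 590 nm. Values are mean of n = 3 in triplicate.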

[12] = system: Mus musculus; assay: Antiinflammatory activity in DSS- induced C57BL/6 mouse colitis model assessed as change in body weight at 5 to 10 mg/kg, ip after 7 days; format: functional, organism-based; procedure, shortened: as §1

Sphingosine kinase 1, sequence (Q9NYA1 whole entry): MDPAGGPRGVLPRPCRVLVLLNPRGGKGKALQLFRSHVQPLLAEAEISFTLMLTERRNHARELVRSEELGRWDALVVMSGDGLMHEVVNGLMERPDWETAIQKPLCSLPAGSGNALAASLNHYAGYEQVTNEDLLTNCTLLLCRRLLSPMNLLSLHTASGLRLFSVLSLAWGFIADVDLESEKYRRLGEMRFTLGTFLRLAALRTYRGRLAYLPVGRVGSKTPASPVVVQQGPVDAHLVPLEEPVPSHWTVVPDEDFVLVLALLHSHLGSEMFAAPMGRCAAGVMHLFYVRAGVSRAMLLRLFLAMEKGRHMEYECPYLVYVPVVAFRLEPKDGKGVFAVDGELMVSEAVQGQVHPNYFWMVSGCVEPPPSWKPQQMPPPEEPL

For `COc1cccc(COc2ccc(/C=N/NC(=O)c3cc(O)c(O)c(O)c3)cc2)c1`, which Activity [1] is on record?
Its Activity is 17.1 g.

And the Activity [2]?
Its Activity is 17.5 g.

What about the Activity [3] of the same compound?
Its Activity is 53.04 mm.

What about the Activity [4] of the same compound?
Its Activity is 51.41 mm.

What about the Activity [5] of the same compound?
The Activity was “Active”.

And the Activity [6]?
Its Activity is “Active”.

What about the Activity [7] of the same compound?
Its Activity is “Active”.

What about the inhibition [8] of the same compound?
Its inhibition is “Active”.

And the inhibition [9]?
Its inhibition is “Active”.

And the IC50 [10]?
The IC50 was 4.36 µM.

And the IC50 [11]?
Its IC50 is 2.17 µM.

What about the Activity [12] of the same compound?
Its Activity is “inactive”.
